Bioassay records: PubChem BioAssay, The Scripps Research Institute Molecular Screening Center
Sampled rows, rich in hits. Any-hit rate of the full collection: about 1.9%.
CHRM4 agonist – CHRM4 agonism in calcium assay | P08173 | CHO-K1 hM4/Gqi5, Fluo-8 calcium fluorescence; vehicle 0%, full acetylcholine response 100% | activation, % at 3 µM | 360,000 tested, 0.14% active | AID 624127;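 active means activation above the run mean over all test wells plus 3 SD, cut at about 32% in these data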;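 further: peak over basal fluorescence ratio per well then scaled between controls; 0% = DMSO wells and 100% = acetylcholine at EC100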
M5 antag – blocks acetylcholine activation of human M5 receptor | P08912 | CHO-hM5 cells, Fluo-8 calcium fluorescence, ACh EC80 | inhibition, % at 3 µM | 360,000 tested, 0.59% active | AID 624040;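 active means inhibition above a per-plate cutoff, the mean of that plate's test compounds plus 3 SD, cut at about 27% in these data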;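 further: 0% = acetylcholine EC80 with DMSO and 100% = DMSO without agonist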
Target sequence (P08912 whole entry, looked up): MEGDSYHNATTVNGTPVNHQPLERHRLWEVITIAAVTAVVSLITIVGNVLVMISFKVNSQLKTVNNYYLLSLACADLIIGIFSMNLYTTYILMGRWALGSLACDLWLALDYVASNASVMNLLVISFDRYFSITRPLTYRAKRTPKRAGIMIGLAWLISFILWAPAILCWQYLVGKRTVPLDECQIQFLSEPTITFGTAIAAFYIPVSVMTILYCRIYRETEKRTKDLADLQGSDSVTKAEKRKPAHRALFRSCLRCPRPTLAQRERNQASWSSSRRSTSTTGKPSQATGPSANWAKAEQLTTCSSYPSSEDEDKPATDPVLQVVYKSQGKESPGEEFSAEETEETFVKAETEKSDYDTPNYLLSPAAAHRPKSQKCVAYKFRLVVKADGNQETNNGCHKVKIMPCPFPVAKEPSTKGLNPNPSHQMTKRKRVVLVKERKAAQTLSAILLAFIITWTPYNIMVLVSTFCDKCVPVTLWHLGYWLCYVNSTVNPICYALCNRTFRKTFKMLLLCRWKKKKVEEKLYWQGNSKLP
M5 ag – CHRM5 agonism in calcium assay; P08912; CHO-K1 hM5 cells, Fluo-8 calcium fluorescence; 0% DMSO wells, 100% maximal acetylcholine response; activation, % at 3 µM; 360,000 tested, 0.19% active;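 active means activation above the run's mean over test compounds plus 3 SD, cut at about 23% in these data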;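 further: signal is peak over basal fluorescence ratio across the kinetic read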
M5 PAM – potentiates acetylcholine response at human M5 receptor; P08912; CHO-K1 hM5, Fluo-8 calcium, ACh EC20 PAM; 0% = ACh EC20, 100% = ACh EC100; activation, % at 3 µM; 360,000 tested, 0.3% active; AID 624038;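 active means activation above the run cutoff, the mean activation of all test compounds plus 3 SD, cut at about 18% in these data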
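System: CHO-K1 hM5 cells. Reagent: acetylcholine, EC20 level. Compound dosing: single dose, 3 µM nominal final test concentration. Timing: Post-acetylcholine fluorescence recording 140 s. Detection: Fluo-8 calcium fluorescence. Read-out: % activation, ACh-normalized. Benchmarks: ACh EC20 and EC100 wells. Repeats: singlicate, one well per test compound.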
CHRM4 antagonist – blocks acetylcholine activation of human M4 receptor; P08173; CHO-hM4 cells, ACh EC80, Fluo-8 calcium fluorescence; inhibition, % at 3 µM; 360,000 tested, 0.73% active; AID 624125;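 active means inhibition above its plate's cutoff, the mean inhibition of sample wells plus 3 SD, cut at about 27% in these data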;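 further: 0% = acetylcholine EC80 with DMSO and 100% = DMSO without agonist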
M4 PAM – potentiates acetylcholine response at human M4 receptor. activation, % at 3 µM. P08173. AID 624126. CHO-K1 hM4/Gqi5, Fluo-8 calcium fluorescence, ACh EC20; 0% = ACh EC20, 100% = maximal ACh. 360,000 tested, 0.4% active;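 active means activation above its plate's cutoff, the mean activation of sample wells plus 3 SD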
Active calls of the source: *.

SMILES	CHRM4 agonist	M5 antag	M5 ag	M5 PAM	CHRM4 antagonist	M4 PAM
Cc1cnc(NC(=O)CSc2ncc(-c3ccccc3)n2Cc2ccco2)s1	10.2	7.7	25.9*	-28.2	-4.2	-0.5
CC(=O)C1=C(C)NC(SCC(=O)c2ccc(F)cc2)=C(C#N)C1c1ccco1 (stereo unspecified)	11.6	7.5	-0.3	-5.7	-3.0	18.4*
CCOC(=O)N1CCN(C(C(=O)NC2CCCC2)c2ccco2)CC1 (stereo unspecified)	1.1	-4.3	1.7	4.8	2.3	5.9
CCN(CC)C(=O)CSc1nc2ccccc2c(=O)n1-c1ccccc1OC	-1.7	-6.0	-1.1	2.8	-5.2	35.9*
CN(C)CCCN1c2ccccc2Sc2ccccc21	6.9	90.3*	0.5	-19.6	51.5*	-17.1
O=C(NCCCCCCCN1CCCCCCC1)C(C1CCCCC1)C1CCCCC1	2.5	2.8	-12.0	-43.8	74.6*	-11.2
Cc1ccc(NC2=C/C(=N/S(=O)(=O)c3cccs3)c3ccccc3C2=O)cc1C	1.1	3.6	0.6	-3.2	-9.2	1.9
CCCCCn1nnnc1-c1nc2cc(C)c(C)cc2[nH]c1=O	-0.2	2.9	2.4	-3.0	-10.4	3.5
CN1C(=O)/C(=C/c2ccccc2Cl)Sc2ccc(C(=O)N3CCCC3)cc21	2.2	-2.9	20.6	8.7	-3.1	-1.8
CCOc1cc(/C=N/NC(=O)Cc2ccc(C(F)(F)F)cc2[N+](=O)[O-])c(Br)cc1OC	0.2	-8.3	0.7	21.9*	-14.4	9.1
CCOc1cc2[nH]c(=S)n(CCCCC(=O)NCc3ccco3)c(=O)c2cc1OCC	0.2	-14.9	4.5	4.7	3.1	32.0*
CC(C)C[C@H](N)c1nnc(S(=O)(=O)Cc2ccc(F)cc2)o1	0.7	3.2	0.0	0.6	27.7*	-2.3
O=C1N/C(=N/c2ccccn2)SC1Cc1ccccc1 (stereo unspecified)	0.0	1.1	2.7	-1.2	-1.9	7.0
COc1cc2c(cc1OC)CN(C(=O)C1CCCN1S(=O)(=O)c1ccc(F)cc1)CC2 (stereo unspecified)	2.6	0.7	-1.2	-1.0	-12.9	17.0*
CC(C)(C)OC(=O)NCCCCCc1cn(CC(=O)NCCCCCCCCCCC(=O)N2CCN(C(=O)OC(C)(C)C)CC2)nn1	5.5	12.4	6.5	-9.1	2.5	-0.3
CC[N+](C)(C)CC/C=C1/c2ccccc2Sc2ccc(Cl)cc21	0.8	99.3*	-20.3	-34.9	96.4*	-17.1
CC(=O)Nc1scc(C)c1-c1nc2ccccc2s1	-0.5	10.4	-4.3	-3.0	-4.5	-5.9
COc1ccc(CCNc2ncnc3[nH]ncc23)cc1OC	6.7	-1.9	2.4	-1.5	-14.6	3.0
Cc1ccc(CNC(=O)C2CCC(=O)N(CC3CCCCC3)C2)o1 (stereo unspecified)	0.1	2.3	-0.9	-5.5	2.2	0.9
S=C1NC[C@H](Cc2cccc3ccccc23)N1CC1CCCCC1	4.2	5.5	-1.1	6.8	-4.2	9.6
COCCCN(C(=S)NC(=O)c1ccc(C(C)(C)C)cc1)c1c(N)n(Cc2ccccc2)c(=O)[nH]c1=O	2.5	6.3	-1.5	-1.0	-2.2	27.0*
c1coc(Cn2c(SCc3nc4ccccc4[nH]3)nnc2-c2cnccn2)c1	2.7	2.5	0.5	-5.9	6.2	-0.7
O=C(Nc1ccccc1C(=O)O)C1=NN=CC1	0.6	4.1	-1.8	0.6	-3.1	1.8
CCOC(=O)c1sc(NC(=O)Nc2ccccc2)cc1C	18.1	45.7*	4.6	-19.5	15.4	-7.2
Cc1sc2ncnc(N3CCC(C(=O)Nc4ccc(Cl)c(Cl)c4)CC3)c2c1C	3.5	19.2	-1.4	-4.9	0.5	22.6*
SMILES	CHRM4 agonist	M5 antag	M5 ag	M5 PAM	CHRM4 antagonist	M4 PAM
CC(C)c1ccc(C(=O)N2CCCC(c3cc(C(=O)Nc4ccccc4Cl)no3)C2)cc1 (stereo unspecified)	0.9	-8.2	-1.4	-0.8	-18.6	-0.1
COc1ccc(Cn2ccnc2)cc1Br	1.5	8.5	-4.0	5.8	28.9*	0.6
COc1ccc(/C=C2\SC(=S)N(CCC(=O)N(CCO)Cc3ccccc3)C2=O)cc1OC	5.1	-5.0	-1.8	7.6	17.5	37.1*
Cc1cc(Cl)ccc1OC(C)C(=O)Nc1ccc(C(=O)Nc2ccccc2C(=O)O)cc1 (stereo unspecified)	-2.0	-10.6	1.8	16.9	-10.5	23.4*
C=CCN1C(=O)C2(OCCCO2)c2cc(CCCC)ccc21	-2.3	4.8	-4.8	5.0	-2.8	-1.8
Cc1nc(-c2ccc(C(=O)Nc3cc(S(N)(=O)=O)ccc3C)cc2)cs1	0.8	-0.4	-3.3	0.8	30.4*	-11.0
CCOC(=O)Cn1c2c(c(=N)c3ccccc31)CCC2	0.4	5.3	-2.4	18.9*	-14.6	12.5
Nc1ncc2c(n1)CCN(c1ccc([N+](=O)[O-])cc1)C2	0.8	0.8	-2.1	-0.1	2.8	-0.2
Cc1c(Cl)cccc1NC(=O)CNC(=O)Cc1n[nH]c(=O)c2ccccc12	0.0	11.4	2.2	5.2	-2.8	2.2
O=C(NCc1ccco1)c1cccc2c(-c3ccc(F)c(F)c3)coc12	1.8	2.5	-0.8	-3.8	-5.9	-4.1
Cc1ccc(CC2C(=O)N(c3ccc(C)cc3)C(=O)C2C)cc1 (stereo unspecified)	0.1	-15.9	-6.9	-0.8	-26.3	11.2
CN(CC(=O)Nc1cccc(F)c1)C(=O)c1ccc2c(c1)CC(c1ccccc1)OC2=O (stereo unspecified)	23.7	14.4	6.0	-16.3	-2.2	-6.3
c1ccc2c(c1)Cn1nnnc1-2	0.4	-7.7	1.4	18.4*	4.4	11.5
CC1(C(=O)NS(=O)(=O)c2ccc(Cl)cc2)CCN1C(=O)C1CC1 (stereo unspecified)	1.3	-5.9	-1.3	7.9	-13.6	9.2
CCc1sc(C(=O)Nc2ncccc2C)cc1C	1.9	8.8	-0.3	0.3	9.8	4.6
